From PubChem BioAssay
PKD1 inh: blocks activity of human protein kinase D1; Q15139; PKD1 kinase fluorescence polarization assay; inhibition, % (concentration not given with the values); 0.056% of 200,000 active; AID 797
Lmaj promast: reduces viability of Leishmania major promastigotes; resazurin fluorescence viability; AID 1063; inhibition, % at 10 µM; 9% of 200,000 active;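 also: promastigotes grown with compound for 44 hours at 28 °C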
ABCB1 block: blocks JC-1 efflux by human ABCB1 transporter; CCRF-Adr cells, flow cytometry; P08183; 0.067% of 190,000 active; inhibition, % at 6.6 µM; in the data active = inhibition above about 40%;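 also: 0% = vehicle and 100% = reference inhibitor; higher value means more JC-1 retained so stronger ABCB1 efflux block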
ABCG2 inh: blocks JC-1 efflux by human ABCG2 transporter. IgMXP3 cells, flow cytometry. inhibition, % at 6.6 µM. 0.1% of 190,000 active;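 active = inhibition above 80%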;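 also: 0% = DMSO and 100% = nicardipine control wells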
Target sequence (Q9UNQ0 whole entry, looked up): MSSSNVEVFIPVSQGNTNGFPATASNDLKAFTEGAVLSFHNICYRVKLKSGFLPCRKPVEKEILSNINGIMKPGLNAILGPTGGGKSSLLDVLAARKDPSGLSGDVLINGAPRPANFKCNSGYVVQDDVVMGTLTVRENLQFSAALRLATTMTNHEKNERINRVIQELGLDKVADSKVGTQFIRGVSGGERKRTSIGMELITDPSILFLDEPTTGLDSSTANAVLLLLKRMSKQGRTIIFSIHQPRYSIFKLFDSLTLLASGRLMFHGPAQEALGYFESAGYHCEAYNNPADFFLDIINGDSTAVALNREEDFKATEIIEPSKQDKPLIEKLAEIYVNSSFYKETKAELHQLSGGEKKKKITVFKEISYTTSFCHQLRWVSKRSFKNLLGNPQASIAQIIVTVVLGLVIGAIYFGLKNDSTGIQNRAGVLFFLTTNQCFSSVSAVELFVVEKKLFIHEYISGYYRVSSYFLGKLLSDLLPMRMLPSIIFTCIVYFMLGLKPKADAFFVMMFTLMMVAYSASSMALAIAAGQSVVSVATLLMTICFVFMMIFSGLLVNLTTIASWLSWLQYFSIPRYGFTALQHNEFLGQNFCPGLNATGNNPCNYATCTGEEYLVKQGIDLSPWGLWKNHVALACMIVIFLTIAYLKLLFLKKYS
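Times: 10 min at 25 °C | Test system: Two drug-resistant human cell lines, ABCG2 and ABCB1 | Quantity: 3 million cells/mL final, two lines in 1:1 ratio | Signal: Flow cytometry, 530 nm JC-1 signal | Dosing: Compound at 6.6 µM | Controls: Nicardipine and DMSO wells | Reagent: JC-1 as fluorescent efflux pump substrate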
GSH fluor: compound fluoresces at 488/530 nm on GSH beads; GSH beads flow cytometry, compound fluorescence 488/530 nm; hits give high values; fluorescence (KMESF) at 10 µM; 0.25% of 190,000 active; AID 1776; in the data active = fluorescence above about 89;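 also: glutathione beads carrying GST-tagged Bcl family fusion proteins plus one bare bead set; values are compound well signal with DMSO vehicle wells as background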
Avidin bead fluor: avidin bead compound fluorescence profile | fluorescence (KMESF) at 10 µM | AID 1775 | Avidin beads, compound fluorescence 488/530 nm, flow cytometry; hits give high values | 0.38% of 220,000 active; in the data active = fluorescence above about 47
The depositor's hits bear a star; x = not tested or not shown. This is one part of a sample in which hits are shown more often than they occur. Rule as the data show it, unless noted: active = inhibition above about 50%; inactive = the rest.

SMILES	PKD1 inh	Lmaj promast	ABCB1 block	ABCG2 inh	GSH fluor	Avidin bead fluor
O=C1/C(=C/c2cccnc2)SC(=S)N1C1CCS(=O)(=O)C1 (centres undefined)	0	92*	0	2	8	6
c1cnc2nc(CSc3ncn[nH]3)cn2c1	-5	-7	1	9	15	10
COc1ccccc1NC(=O)CC1C(=O)Nc2ccccc2N1C(=O)c1ccccc1 (centres undefined)	-1	4	0	1	17	6
O=C(NC(=S)NCCCN1CCOCC1)c1ccc(Br)cc1	6	86*	1	4	14	12
CCOc1c(CNCCN2CCOCC2)cccc1OC	0	0	1	3	17	12
CCCc1nn(C)c2c(=O)[nH]c(-c3cc(S(=O)(=O)Nc4ccc(NC(C)=O)cc4)ccc3OCC)nc12	x	x	x	x	x	5
O=C(c1cccs1)[C@@H]1[C@@H]2C(=O)N(Cc3ccc4c(c3)OCO4)C(=O)[C@@H]2C2c3ccccc3C=CN21 (some centres undefined)	-1	88*	1	6	45	10
N#CC(c1ccccc1)C1CCN(Cc2ccccc2)CC1 (centres undefined)	-3	88*	1	3	9	4
CC1(C)Cc2c(c(N3CCCC3)nc3sc4c(N5CCN(CCO)CC5)ncnc4c23)CO1	10	74*	3	15	16	25
C/C(=N/Nc1cc(-c2ccccc2)nc(-c2ccccc2)n1)c1ccc(O)cc1	1	89*	0	2	5	12
CN(C)CC/C=C1/c2cc(F)ccc2CSc2ccc(F)cc21	1	99*	1	1	9	3
CCOc1ccc(CSC2=NCCN2)cc1Cl	6	22	1	4	54	23
O=C(Cn1c(=O)oc2ccccc21)Nc1n[nH]c(=S)s1	x	x	x	x	x	5
CC(CSc1nc2ccccc2s1)Cn1c(N2CCCC2)nc2c1c(=O)[nH]c(=O)n2C (centres undefined)	2	52*	7	13	24	26
O=C(CSc1n[nH]c(-c2ccncc2)n1)NC1CCS(=O)(=O)C1 (centres undefined)	17	-4	0	-1	26	8
N#Cc1c(NCCN)nc(NCc2ccccc2)c2c1CCN(Cc1ccccc1)C2	-16	97*	x	x	x	x
COC(=O)COc1cccc(NC(=O)c2cccs2)c1	0	61*	0	8	29	7
COc1cc(/C=N/NC(=O)c2c(-c3ccccc3)noc2C)ccc1O	-1	1	0	9	33	15
O=[N+]([O-])c1cccc(-c2nc(-c3ccccc3)c(-c3cccs3)[nH]2)c1	2	14	0	1	15	31
OCCC1CN(C2CCN(c3ccccc3)CC2)CCN1Cc1ccc(F)c(F)c1 (centres undefined)	2	93*	1	1	8	10
Cc1cc(C)c2cc(CN(Cc3nnnn3C3CCCCC3)CC3CCCO3)c(=O)[nH]c2c1 (centres undefined)	-7	99*	1	1	42	9
C=CCNC(=S)/C(=C(/[O-])c1ccc([N+](=O)[O-])cc1)[n+]1ccccc1	-3	-3	0	2	13	8
COc1ccc(C(=O)OC(C)CN2CCOCC2)cc1OC (centres undefined)	-5	-7	0	0	6	6
O=C(NC(Cc1ccccc1)C(=O)NC(Cc1ccccc1)C(=O)O)c1ccccc1 (centres undefined)	-9	57*	0	0	18	13
Cc1cc(C(=O)CN2C(=O)NC3(CCCc4sccc43)C2=O)c(C)n1-c1ccc(Cl)cc1 (centres undefined)	4	84*	4	-2	9	15
SMILES	PKD1 inh	Lmaj promast	ABCB1 block	ABCG2 inh	GSH fluor	Avidin bead fluor
COC(CN(C(=O)CCl)C(C(=O)NC1CCCCC1)c1ccc(C)cc1)OC (centres undefined)	6	72*	4	-6	26	7
Cc1cc(=O)[nH]c(SCCOc2ccc(OC(C)C)cc2)n1	3	-4	-1	12	28	12
O=C(CN1CCN(C/C=C/c2ccccc2)CC1)NCc1ccccc1	8	63*	0	-1	20	10
COc1ccc(CNc2oc(-c3cccc4ccccc34)nc2C#N)cc1	0	-6	0	18	23	34
OCCOc1cccc(CN2CCC(CO)(CCOc3ccccc3)CC2)c1	1	-5	0	1	21	10
CCN(CC)C(=O)C(=O)c1ccn(-c2c(C)csc2C(=O)OC)c1	4	-2	0	0	15	9
Cc1ccc(-c2cc3nc(-c4ccccc4)cc(N)n3n2)cc1	1	4	-1	-13	27	15
O=C(CNS(=O)(=O)c1ccc(Cl)cc1)OCC(=O)N1CCCc2ccccc21	-6	-6	-2	20	14	20
CCNC(=S)Nc1scc(-c2ccccc2)c1C(=O)OCC	-6	25	-1	-2	7	9
CCN(CC)CCN(C)Cc1ccc(Br)cc1	7	89*	1	1	12	10
O=C(COC(=O)/C=C/c1cccs1)Nc1ccc2ccccc2c1	-13	-3	0	1	12	68*
COc1ccc(C(=O)C2CCCN(Cc3cnc(N4CCOCC4)s3)C2)c(OC)c1 (centres undefined)	3	84*	0	-2	12	1
COc1ccc(NC(=S)N(CCCN2CCCC2)Cc2cccs2)cc1	-7	80*	0	5	14	10
CCc1ccccc1OCCCCN1CCCC1	-10	94*	1	3	20	6
O=[N+]([O-])c1ccc(CN2CCOCCOCCN(Cc3ccc([N+](=O)[O-])cc3)CCOCC2)cc1	-9	80*	3	13	8	4
CCCN(CCC)CCCNC(=S)Nc1ccc2nc(N3CCCC3)cc(C)c2c1	-1	87*	0	1	15	6
N=C1SCC(=O)N1c1ncc(Cc2ccc(F)cc2)s1	-9	-8	0	1	10	10
O=C(Nc1cccc(N2CCCC2)c1)c1cccs1	-1	86*	1	6	27	18
COc1ccc(C(O)(C(=O)NNc2ccc(C)cc2)c2cccs2)cc1 (centres undefined)	-5	17	-1	-1	22	13
Cc1ccc(NC(=O)CN2C(=O)/C(=C3\SC(=S)N(C4CCS(=O)(=O)C4)C3=O)c3ccccc32)cc1 (centres undefined)	-7	91*	0	6	10	22
CC1CCN(CCOc2ccc(OCc3ccccc3)cc2)CC1	-5	99*	0	0	15	24
O=C(O)CNC(=O)CCCn1nnc2ccccc2c1=O	x	x	x	x	x	8
